Data set [1] relates to 20S proteasome (CP) with PA28αβ activator. Type of data set: biochemical, human. In short, it runs like this: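 Human erythrocyte 20S CP (3 nM final) in 50 mM Tris/HCl pH 8.0 was pretreated with DMSO (≤3% final) or peptide, then mixed with purified human PA28αβ at set molar ratios. After 5 min preincubation, SucLLVY-MCA (50 or 100 μM final) was added. AMC fluorescence at 460 nm was read every 2 min for up to 60 min at 37°C. Activity was expressed as nmol AMC/mg CP/s, with ≥3 repeats using different proteasome batches.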

Data set [2] can be described thus: Solubility in NMR phosphate buffer. Type of data set: physicochemical. Particulars: KH2PO4/Na2HPO4 buffer, pH 6.8 (NMR samples).
Data set [3] relates to 20S proteasome. The data set can be described thus: Peptidase activities of 20S proteasome. Particulars: single peptides; not shown. The format is biochemical, human. In short, it runs like this:
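Human erythrocyte 20S CP, latent or 0.005% SDS-activated, 3 nM final; 50 mM Tris/HCl pH 8.0, DMSO ≤3% final. Test peptide preincubated 10 min at room temperature, then substrate added at 50 or 100 μM final: Suc-LLVY-MCA (ChT-L), Boc-LRR-MCA (T-L), Z-LLE-βNA (PGPH). Emission 460 nm every 2 min, ≤60 min, 37°C; nmol product/mg CP/s; ≥3 repeats across proteasome batches.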

The subject of data set [4] is 20S proteasome activated with 0.005% SDS, ChT-L activity. Description: ChT-L peptidase activity of SDS-activated 20S proteasome. Type of data set: biochemical, human. Particulars: 100% = DMSO solvent control.

Read-outs that look alike come from different tables or passages of the source. Square brackets hold non-standard residues; d marks the D form. Ends that are not written are not given here. Peptide text beside a SMILES is read from it. Nle = CCCC[C@H](N)C(=O)O

Turning to “PA28αβ: purified human PA28αβ proteasome activator (BioMol Inc.)”, the “Activation of CP by PA28αβ (fold)” value in data set [1] (CP:PA28αβ molar ratio 1:1) was “approximately 2,5 x”; in data set [1] (CP:PA28αβ molar ratio 1:2), approximately 5 x; in data set [1] (CP:PA28αβ molar ratio 1:4), approximately 8 x.

Turning to RKKRRQRRQDPI-NH2 [Tat2], in data set [2], the Solubility in buffer entry is on record as “not fully soluble”. For the compound IPKIEDGNDFGV, the “Effect on any of the peptidase activities of 20S proteasome” value in data set [3] is on record as “did not substantially affect”. Take `N=C(N)NCCC[C@H](NC(=O)CN)C(=O)N[C@@H](CCCCN)C(=O)N[C@@H](CCCCN)C(=O)N[C@@H](CCCNC(=N)N)C(=O)N[C@@H](CCCNC(=N)N)C(=O)N[C@@H](CCC(N)=O)C(=O)N[C@@H](CCCNC(=N)N)C(=O)N[C@@H](CCCNC(=N)N)C(=O)N[C@@H](CCCNC(=N)N)C(=O)N1CCC[C@H]1C(=O)N[C@@H](CO)C(N)=O` [Tat1]: the Solubility in buffer entry in data set [2] was “not fully soluble”. For `CCCC[C@H](NC(=O)CNC(=O)[C@H](CCCCN)NC(=O)[C@@H](NC(=O)[C@H](CCC(=O)O)NC(=O)CNC(=O)[C@H](CCCNC(=N)N)NC(=O)[C@@H]1CCCN1C(=O)[C@H](CCCCN)NC(=O)[C@@H](N)CCCCN)[C@@H](C)O)C(=O)N[C@H](C(=O)N[C@@H](Cc1ccc(O)cc1)C(N)=O)[C@@H](C)CC` [KKP] (H-KKPRGETKG[Nle]IY-NH2), the “% of Ch-L activity, SDS-activated proteasome” value turned out to be 107% in data set [4] (1 mM peptide), 115% in data set [4] (2 mM peptide), 108% in data set [4] (5 mM peptide) and 106% in data set [4] (10 mM peptide). On to IPRIEDGNNFGV, for which the “Effect on any of the peptidase activities of 20S proteasome” value in data set [3] is “did not substantially affect”.
